Laboratory results from ChEMBL document CHEMBL3632499, “Synthesis and Antiproliferative Activity Evaluation of the Disulfide-Containing Cyclic Peptide Thiochondrilline C and Derivatives” (J Nat Prod, 2015).

Assays:
[1] = tested on: K562; experiment: Antiproliferative activity against human K562 cells; format: functional
Method in brief: (§1)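 Profiled in the National Cancer Institute 60 cancer cell line screen. Reported GI50 is the concentration giving 50% growth inhibition, TGI the concentration giving total growth inhibition, and LC50 the concentration giving 50% net cell killing. Values are averages ± SEM from two independent determinations.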

[2] = tested on: SR; experiment: Antiproliferative activity against human SR cells; format: functional
Method in brief: (§2)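 Run in the National Cancer Institute 60 cancer cell line panel. Read-outs: GI50, the concentration causing 50% growth inhibition; TGI, the concentration causing total growth inhibition; LC50, the concentration causing 50% net cell killing. Values are averages ± SEM from two independent determinations.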

[3] = Antiproliferative activity against human EKVX cells; format: functional; method in brief: as §1
[4] = tested on: HOP-62; experiment: Antiproliferative activity against human HOP62 cells; format: functional; method in brief: as §1
[5] = Antiproliferative activity against human HOP92 cells; format: functional; method in brief: as §1
[6] = tested on: NCI-H460; experiment: Antiproliferative activity against human NCI-H460 cells; format: functional; method in brief: as §1
[7] = tested on: NCI-H522; experiment: Antiproliferative activity against human NCI-H522 cells; format: functional; method in brief: as §1
[8] = tested on: SF-268; experiment: Antiproliferative activity against human SF268 cells; format: functional; method in brief: as §1
[9] = tested on: SNB-19; experiment: Antiproliferative activity against human SNB19 cells; format: functional; method in brief: as §2
[10] = tested on: SNB-75; experiment: Antiproliferative activity against human SNB75 cells; format: functional; method in brief: as §2
[11] = tested on: M14; experiment: Antiproliferative activity against human M14 cells; format: functional; method in brief: as §1
[12] = tested on: SK-MEL-28; experiment: Antiproliferative activity against human SK-MEL-28 cells; format: functional; method in brief: as §1
[13] = tested on: SK-MEL-5; experiment: Antiproliferative activity against human SK-MEL-5 cells; format: functional; method in brief: as §1
[14] = tested on: UACC-257; experiment: Antiproliferative activity against human UACC257 cells; format: functional; method in brief: as §2
[15] = tested on: IGROV-1; experiment: Antiproliferative activity against human IGROV1 cells; format: functional; method in brief: as §1
[16] = tested on: OVCAR-4; experiment: Antiproliferative activity against human OVCAR4 cells; format: functional; method in brief: as §1
[17] = tested on: OVCAR-8; experiment: Antiproliferative activity against human OVCAR8 cells; format: functional; method in brief: as §1
[18] = tested on: 786-0; experiment: Antiproliferative activity against human 786-0 cells; format: functional; method in brief: as §1
[19] = tested on: A498; experiment: Antiproliferative activity against human A498 cells; format: functional; method in brief: as §1
[20] = tested on: TK-10; experiment: Antiproliferative activity against human TK10 cells; format: functional; method in brief: as §2
[21] = tested on: UO-31; experiment: Antiproliferative activity against human UO31 cells; format: functional; method in brief: as §2
[22] = tested on: PC-3; experiment: Antiproliferative activity against human PC3 cells; format: functional; method in brief: as §1
[23] = tested on: MCF7; experiment: Antiproliferative activity against human MCF7 cells; format: functional; method in brief: as §1
[24] = tested on: MDA-MB-468; experiment: Antiproliferative activity against human MDA-MB-468 cells; format: functional; method in brief: as §1
[25] = Half life in mouse plasma; format: ADME, cell-free
[26] = read-out: LC50 (the source's name)

Compound: C[C@H](NC(=O)[C@@H]1CSSC[C@@H](NC(=O)c2nc3ccccc3cc2O)C(=O)NCC(=O)N1C)c1ccccc1
- GI50 [1]: 0.7 µM
- TGI [1]: 3.1 µM
- CC50 [1, 26]: > 50 µM
- GI50 [2]: 0.2 µM
- TGI [2]: 1.2 µM
- CC50 [2, 26]: > 50 µM
- GI50 [3]: 3.8 µM
- TGI [3]: 11.8 µM
- CC50 [3, 26]: 31.4 µM
- GI50 [4]: 12.2 µM
- TGI [4]: 21 µM
- CC50 [4, 26]: 36.8 µM
- GI50 ([5]; HOP-92): 9.7 µM
- TGI ([5]; HOP-92): 18.6 µM
- CC50 ([5]; HOP-92, read-out: LC50 (the source's name)): 35.6 µM
- GI50 [6]: 1.3 µM
- TGI [6]: 8 µM
- CC50 [6, 26]: 30.5 µM
- GI50 [7]: 3.6 µM
- TGI [7]: 10.5 µM
- CC50 [7, 26]: 29.1 µM
- GI50 [8]: 0.4 µM
- TGI [8]: 11.1 µM
- CC50 [8, 26]: 35.6 µM
- GI50 [9]: 7.3 µM
- TGI [9]: 19.5 µM
- CC50 [9, 26]: > 50 µM
- GI50 [10]: 7.7 µM
- TGI [10]: > 50 µM
- CC50 [10, 26]: > 50 µM
- GI50 [11]: 0.3 µM
- TGI [11]: 10.3 µM
- CC50 [11, 26]: > 50 µM
- GI50 [12]: 0.9 µM
- TGI [12]: 9.9 µM
- CC50 [12, 26]: 31.8 µM
- GI50 [13]: 0.6 µM
- TGI [13]: 3.8 µM
- CC50 [13, 26]: 15.6 µM
- GI50 [14]: 8.3 µM
- TGI [14]: 27.8 µM
- CC50 [14, 26]: > 50 µM
- GI50 [15]: 4 µM
- TGI [15]: 12.9 µM
- CC50 [15, 26]: 37.6 µM
- GI50 [16]: 8 µM
- TGI [16]: 18.4 µM
- CC50 [16, 26]: 42.4 µM
- GI50 [17]: 5.2 µM
- TGI [17]: 17.8 µM
- CC50 [17, 26]: > 50 µM
- GI50 [18]: 2.5 µM
- TGI [18]: 9.8 µM
- CC50 [18, 26]: 33.5 µM
- GI50 [19]: 15 µM
- TGI [19]: 33.5 µM
- CC50 [19, 26]: > 50 µM
- GI50 [20]: 8.1 µM
- TGI [20]: 15.4 µM
- CC50 [20, 26]: 29.7 µM
- GI50 [21]: 5.8 µM
- TGI [21]: 13.3 µM
- CC50 [21, 26]: 30.8 µM
- GI50 [22]: 6.1 µM
- TGI [22]: 13.5 µM
- CC50 [22, 26]: 30.3 µM
- GI50 [23]: 0.9 µM
- TGI [23]: 2.6 µM
- CC50 [23, 26]: 16.1 µM
- GI50 [24]: 6 µM
- TGI [24]: 13.3 µM
- CC50 [24, 26]: 29.8 µM
- half-life [25]: 4.9 h
